Tests used:
[1] = Synergistic cytotoxicity against mouse L5178 cells assessed as combination index at ED90 using 600:1 test compound to doxorubicin ratio after 48 hrs by MTT-based checkerboard microplate method; format: functional
Method in brief: (§1)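 Checkerboard microplate combinations of compound with doxorubicin at constant molar ratios. 5 × 10^4 cells/well in McCoy's 5A, 48 h at 37°C, 5% CO2. MTT added to 0.5 mg/mL final for 4 h, SDS/HCl overnight, OD read at 540 and 630 nm. Combination indices derived per ratio for 50%, 75% and 90% growth inhibition by median-effect analysis.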

[2] = Synergistic cytotoxicity against mouse L5178 cells expressing human ABCB1 assessed as combination index at ED90 using 30:1 test compound to doxorubicin ratio after 48 hrs by MTT-based checkerboard microplate method; format: functional; method in brief: as §1
[3] = Synergistic cytotoxicity against mouse L5178 cells assessed as combination index at ED90 using 150:1 test compound to doxorubicin ratio after 48 hrs by MTT-based checkerboard microplate method; format: functional; method in brief: as §1
[4] = Synergistic cytotoxicity against mouse L5178 cells assessed as combination index at ED50 using 150:1 test compound to doxorubicin ratio after 48 hrs by MTT-based checkerboard microplate method; format: functional; method in brief: as §1
[5] = Cytotoxicity against mouse L5178 cells after 48 hrs by MTT assay; format: functional, cell-based; conditions: L5178, 48 h
Method in brief: (§2)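 Parental mouse lymphoma L5178 and the MDR line made by pHa MDR1/A retrovirus transfection, selected with 60 µg/L colchicine. Grown in McCoy's 5A with horse serum at 37°C, 5% CO2. 5 x 10^4 cells/well, serial compound dilutions, 48 h. MTT added to 0.5 mg/mL final for 4 h, then 10% SDS in 0.01 M HCl overnight, OD read at 540 and 630 nm. IC50 taken as median cytotoxic activity (Dm) from control lanes of checkerboard plates, n=2.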

[6] = Synergistic cytotoxicity against mouse L5178 cells assessed as combination index at ED75 using 300:1 test compound to doxorubicin ratio after 48 hrs by MTT-based checkerboard microplate method; format: functional; method in brief: as §1
[7] = Synergistic cytotoxicity against mouse L5178 cells assessed as combination index at ED50 using 75:1 test compound to doxorubicin ratio after 48 hrs by MTT-based checkerboard microplate method; format: functional; method in brief: as §1
[8] = Synergistic cytotoxicity against mouse L5178 cells assessed as combination index at ED75 using 150:1 test compound to doxorubicin ratio after 48 hrs by MTT-based checkerboard microplate method; format: functional; method in brief: as §1
ABCB1 (P-glycoprotein) [9] = molecular target: T1, ABCB1 (P-glycoprotein) (Homo sapiens, UniProt P08183); assay: Inhibition of human ABCB1 expressed in mouse L5178 cells assessed as increase in rhodamine-123 accumulation at 20 uM after 10 mins by flow cytometric analysis relative to control; format: cell-based; conditions: mouse L5178 cells expressing human ABCB1, probe rhodamine-123
Method in brief: (§3)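 Cells at 2 × 10^6/mL were preincubated 10 min with compound. Rhodamine 123 then added to 5.2 µM final, 20 min at 37 °C. Cells washed twice in PBS, resuspended and read by flow cytometry. Percent inhibition was scaled between MDR-cell accumulation (0%) and parental L5178 accumulation (100%). Controls: 100 nM tariquidar (positive) and 2% DMSO (negative).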

[10] = Synergistic cytotoxicity against mouse L5178 cells expressing human ABCB1 assessed as combination index at ED75 using 7.5:1 test compound to doxorubicin ratio after 48 hrs by MTT-based checkerboard microplate method; format: functional; method in brief: as §1
HeLa = assay: Antiproliferative activity against human HeLa cells after 72 hrs by MTT assay; format: functional, cell-based
Method in brief: (§4)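 Cells grown in MEM with 10% FCS, 1% non-essential amino acids and 1% penicillin-streptomycin. Seeded at 5000 cells/well, exposed to 0.1–30.0 µM compound for 72 h. MTT (5 mg/ml solution) was then added for 4 h, formazan dissolved in DMSO, and absorbance read at 545 nm. Cisplatin served as positive control. IC50 came from sigmoidal dose–response fits (log inhibitor vs normalized response, variable slope).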

[11] = Synergistic cytotoxicity against mouse L5178 cells assessed as combination index at ED90 using 300:1 test compound to doxorubicin ratio after 48 hrs by MTT-based checkerboard microplate method; format: functional; method in brief: as §1
[12] = Synergistic cytotoxicity against mouse L5178 cells assessed as combination index at ED75 using 600:1 test compound to doxorubicin ratio after 48 hrs by MTT-based checkerboard microplate method; format: functional; method in brief: as §1
ABCB1 (P-glycoprotein) [13] = molecular target: T1, ABCB1 (P-glycoprotein); assay: Inhibition of human ABCB1 expressed in mouse L5178 cells assessed as increase in rhodamine-123 accumulation at 2 uM after 10 mins by flow cytometric analysis relative to control; format: cell-based; conditions: mouse L5178 cells expressing human ABCB1, probe rhodamine-123; method in brief: as §3
[14] = Synergistic cytotoxicity against mouse L5178 cells assessed as combination index at ED50 using 37.5:1 test compound to doxorubicin ratio after 48 hrs by MTT-based checkerboard microplate method; format: functional; method in brief: as §1
[15] = Synergistic cytotoxicity against mouse L5178 cells expressing human ABCB1 assessed as combination index at ED50 using 15:1 test compound to doxorubicin ratio after 48 hrs by MTT-based checkerboard microplate method; format: functional; method in brief: as §1
[16] = Synergistic cytotoxicity against mouse L5178 cells assessed as combination index at ED50 using 300:1 test compound to doxorubicin ratio after 48 hrs by MTT-based checkerboard microplate method; format: functional; method in brief: as §1
SiHa = assay: Antiproliferative activity against human SiHa cells after 72 hrs by MTT assay; format: functional, cell-based; method in brief: as §4
[17] = Synergistic cytotoxicity against mouse L5178 cells assessed as combination index at ED50 using 600:1 test compound to doxorubicin ratio after 48 hrs by MTT-based checkerboard microplate method; format: functional; method in brief: as §1
[18] = Synergistic cytotoxicity against mouse L5178 cells assessed as combination index at ED90 using 75:1 test compound to doxorubicin ratio after 48 hrs by MTT-based checkerboard microplate method; format: functional; method in brief: as §1
[19] = Synergistic cytotoxicity against mouse L5178 cells expressing human ABCB1 assessed as combination index at ED75 using 60:1 test compound to doxorubicin ratio after 48 hrs by MTT-based checkerboard microplate method; format: functional; method in brief: as §1
[20] = Synergistic cytotoxicity against mouse L5178 cells expressing human ABCB1 assessed as combination index at ED50 using 30:1 test compound to doxorubicin ratio after 48 hrs by MTT-based checkerboard microplate method; format: functional; method in brief: as §1
[21] = Synergistic cytotoxicity against mouse L5178 cells expressing human ABCB1 assessed as combination index at ED90 using 15:1 test compound to doxorubicin ratio after 48 hrs by MTT-based checkerboard microplate method; format: functional; method in brief: as §1
[22] = Synergistic cytotoxicity against mouse L5178 cells expressing human ABCB1 assessed as combination index at ED75 using 30:1 test compound to doxorubicin ratio after 48 hrs by MTT-based checkerboard microplate method; format: functional; method in brief: as §1
[23] = Synergistic cytotoxicity against mouse L5178 cells expressing human ABCB1 assessed as combination index at ED50 using 7.5:1 test compound to doxorubicin ratio after 48 hrs by MTT-based checkerboard microplate method; format: functional; method in brief: as §1
MCF7 = assay: Antiproliferative activity against human MCF7 cells after 72 hrs by MTT assay; format: functional, cell-based; conditions: MCF7, 72 h; method in brief: as §4
[24] = Synergistic cytotoxicity against mouse L5178 cells assessed as combination index at ED75 using 37.5:1 test compound to doxorubicin ratio after 48 hrs by MTT-based checkerboard microplate method; format: functional; method in brief: as §1
[25] = Synergistic cytotoxicity against mouse L5178 cells expressing human ABCB1 assessed as combination index at ED75 using 15:1 test compound to doxorubicin ratio after 48 hrs by MTT-based checkerboard microplate method; format: functional; method in brief: as §1
[26] = Synergistic cytotoxicity against mouse L5178 cells assessed as combination index at ED90 using 37.5:1 test compound to doxorubicin ratio after 48 hrs by MTT-based checkerboard microplate method; format: functional; method in brief: as §1
[27] = Synergistic cytotoxicity against mouse L5178 cells expressing human ABCB1 assessed as combination index at ED50 using 60:1 test compound to doxorubicin ratio after 48 hrs by MTT-based checkerboard microplate method; format: functional; method in brief: as §1
[28] = Cytotoxicity against mouse L5178 cells expressing human ABCB1 after 48 hrs by MTT assay; format: functional, cell-based; conditions: L5178, 48 h; method in brief: as §2
[29] = Synergistic cytotoxicity against mouse L5178 cells assessed as combination index at ED75 using 75:1 test compound to doxorubicin ratio after 48 hrs by MTT-based checkerboard microplate method; format: functional; method in brief: as §1
[30] = Synergistic cytotoxicity against mouse L5178 cells expressing human ABCB1 assessed as combination index at ED90 using 7.5:1 test compound to doxorubicin ratio after 48 hrs by MTT-based checkerboard microplate method; format: functional; method in brief: as §1
MDA-MB-231 = assay: Antiproliferative activity against human MDA-MB-231 cells after 72 hrs by MTT assay; format: functional, cell-based; conditions: MDA-MB-231, 72 h; method in brief: as §4
[31] = Synergistic cytotoxicity against mouse L5178 cells expressing human ABCB1 assessed as combination index at ED90 using 60:1 test compound to doxorubicin ratio after 48 hrs by MTT-based checkerboard microplate method; format: functional; method in brief: as §1

T1 sequence (P08183 whole entry): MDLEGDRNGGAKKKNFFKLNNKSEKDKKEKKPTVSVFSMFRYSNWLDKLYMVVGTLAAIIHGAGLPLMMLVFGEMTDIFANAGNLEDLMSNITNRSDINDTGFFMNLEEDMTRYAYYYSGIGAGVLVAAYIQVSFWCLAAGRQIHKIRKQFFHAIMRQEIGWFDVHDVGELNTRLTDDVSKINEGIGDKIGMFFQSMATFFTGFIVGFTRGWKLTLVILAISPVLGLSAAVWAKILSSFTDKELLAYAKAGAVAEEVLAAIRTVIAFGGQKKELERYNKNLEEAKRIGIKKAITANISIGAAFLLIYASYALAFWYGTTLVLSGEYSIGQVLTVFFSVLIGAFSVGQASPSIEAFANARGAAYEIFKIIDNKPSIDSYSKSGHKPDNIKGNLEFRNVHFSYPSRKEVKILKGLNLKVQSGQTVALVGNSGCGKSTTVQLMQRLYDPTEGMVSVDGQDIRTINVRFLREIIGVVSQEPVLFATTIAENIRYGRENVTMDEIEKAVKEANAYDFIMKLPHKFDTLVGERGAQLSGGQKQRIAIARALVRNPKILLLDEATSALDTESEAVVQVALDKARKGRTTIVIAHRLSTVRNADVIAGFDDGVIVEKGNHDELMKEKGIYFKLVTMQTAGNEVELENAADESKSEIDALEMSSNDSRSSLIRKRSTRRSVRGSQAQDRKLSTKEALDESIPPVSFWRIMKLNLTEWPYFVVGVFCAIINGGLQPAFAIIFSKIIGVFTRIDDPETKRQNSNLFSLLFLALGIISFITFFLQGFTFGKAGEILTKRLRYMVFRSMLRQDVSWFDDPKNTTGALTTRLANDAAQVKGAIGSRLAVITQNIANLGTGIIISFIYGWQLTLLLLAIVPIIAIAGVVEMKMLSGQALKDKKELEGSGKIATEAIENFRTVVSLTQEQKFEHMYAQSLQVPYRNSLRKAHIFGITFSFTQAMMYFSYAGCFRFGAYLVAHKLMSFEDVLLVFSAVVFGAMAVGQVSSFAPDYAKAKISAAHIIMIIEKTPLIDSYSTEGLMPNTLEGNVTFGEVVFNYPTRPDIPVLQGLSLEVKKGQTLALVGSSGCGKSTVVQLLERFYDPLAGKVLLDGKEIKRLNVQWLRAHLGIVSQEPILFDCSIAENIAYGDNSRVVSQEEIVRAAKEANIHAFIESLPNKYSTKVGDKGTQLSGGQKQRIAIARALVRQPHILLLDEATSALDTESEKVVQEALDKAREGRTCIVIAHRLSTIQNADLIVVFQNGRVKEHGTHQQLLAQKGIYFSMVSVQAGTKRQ

Compound	CI [1]	CI [2]	CI [3]	CI [4]	IC50 [5] [µM]	CI [6]	CI [7]	CI [8]	inhibition at 10 min, 20 µM (ABCB1 (P-glycoprotein) [9]) [%]	CI [10]	IC50 (HeLa) [µM]	CI [11]	CI [12]	inhibition at 10 min, 2 µM (ABCB1 (P-glycoprotein) [13]) [%]	CI [14]	CI [15]	CI [16]	IC50 (SiHa) [µM]	CI [17]	CI [18]	further results
CC(C)(O)CC[C@H]1OC(C)(C)O[C@]1(C)[C@H]1CC=C2C3=CC(=O)N[C@@H]4C[C@H]5OC(C)(C)O[C@H]5C[C@]4(C)[C@H]3CC[C@@]21C	0.67	0.11	0.46	0.4	63.4	0.46	0.62	0.42	4.27	0.15	> 30	0.5	0.63	1.16	0.57	0.2	0.43	> 30	0.58	0.43	CI [19]: 0.17; CI [20]: 0.18; CI [21]: 0.09; CI [22]: 0.13; CI [23]: 0.24; IC50 (MCF7): > 30 µM; CI [24]: 0.51; CI [25]: 0.12; CI [26]: 0.46; CI [27]: 0.2; IC50 [28]: 72.4 µM; CI [29]: 0.52; CI [30]: 0.1; IC50 (MDA-MB-231): > 30 µM; CI [31]: 0.15
CCO/N=C1\C=C2[C@H](CC[C@]3(C)[C@@H]([C@@]4(C)OC(C)(C)O[C@@H]4CCC(C)(C)O)CC[C@@]23O)[C@@]2(C)C[C@@H]3OC(C)(C)O[C@@H]3C[C@@H]12	0.89	0.26	1.1	0.17	35	1.08	0.59	0.8	78.8	0.14	> 30	1.06	0.95	17.5	0.55	0.57	1.09	> 30	1.02	0.84	CI [19]: 0.35; CI [20]: 0.2; CI [21]: 0.15; CI [22]: 0.23; CI [23]: 0.18; IC50 (MCF7): 22.6 µM; CI [24]: 0.58; CI [25]: 0.16; CI [26]: 0.6; CI [27]: 0.31; IC50 [28]: 47 µM; CI [29]: 0.7; CI [30]: 0.12; IC50 (MDA-MB-231): > 30 µM; CI [31]: 0.41
CO/N=C1\C=C2[C@H](CC[C@]3(C)[C@@H]([C@@]4(C)OC(C)(C)O[C@@H]4CCC(C)(C)O)CC[C@@]23O)[C@@]2(C)C[C@@H]3OC(C)(C)O[C@@H]3C[C@@H]12	0.91	0.24	0.62	1.06	40.9	0.8	0.99	0.79	25.1	0.17	> 30	0.83	0.9	2.25	1.19	0.17	0.82	> 30	0.93	1.19	CI [19]: 0.39; CI [20]: 0.19; CI [21]: 0.16; CI [22]: 0.21; CI [23]: 0.19; IC50 (MCF7): > 30 µM; CI [24]: 1.14; CI [25]: 0.16; CI [26]: 1.13; CI [27]: 0.29; IC50 [28]: 55.1 µM; CI [29]: 1.06; CI [30]: 0.16; IC50 (MDA-MB-231): > 30 µM; CI [31]: 0.52

— ChEMBL document CHEMBL4145462, “Nitrogen-containing ecdysteroid derivatives vs. multi-drug resistance in cancer: Preparation and antitumor activity of oximes, oxime ethers and a lactam” (Eur J Med Chem, 2018)
